In article PMC10213863 (Cell Reports Medicine, 2023):
“And” between values parts separate entries of the source, which are not always exact repeats. Equal values may be shown once.

Columns and labels:
Assay type in all cases: cell-based
[1] = target: T1, TLR7 (Homo sapiens, UniProt Q9NYK1); test: HEK293-NFkB-luciferase reporter cells transfected with TLR7, R848 stimulation; conditions: IC50, TLR7 response in HEK transfectants, mean ± SD
T1 sequence (Q9NYK1 27-1049): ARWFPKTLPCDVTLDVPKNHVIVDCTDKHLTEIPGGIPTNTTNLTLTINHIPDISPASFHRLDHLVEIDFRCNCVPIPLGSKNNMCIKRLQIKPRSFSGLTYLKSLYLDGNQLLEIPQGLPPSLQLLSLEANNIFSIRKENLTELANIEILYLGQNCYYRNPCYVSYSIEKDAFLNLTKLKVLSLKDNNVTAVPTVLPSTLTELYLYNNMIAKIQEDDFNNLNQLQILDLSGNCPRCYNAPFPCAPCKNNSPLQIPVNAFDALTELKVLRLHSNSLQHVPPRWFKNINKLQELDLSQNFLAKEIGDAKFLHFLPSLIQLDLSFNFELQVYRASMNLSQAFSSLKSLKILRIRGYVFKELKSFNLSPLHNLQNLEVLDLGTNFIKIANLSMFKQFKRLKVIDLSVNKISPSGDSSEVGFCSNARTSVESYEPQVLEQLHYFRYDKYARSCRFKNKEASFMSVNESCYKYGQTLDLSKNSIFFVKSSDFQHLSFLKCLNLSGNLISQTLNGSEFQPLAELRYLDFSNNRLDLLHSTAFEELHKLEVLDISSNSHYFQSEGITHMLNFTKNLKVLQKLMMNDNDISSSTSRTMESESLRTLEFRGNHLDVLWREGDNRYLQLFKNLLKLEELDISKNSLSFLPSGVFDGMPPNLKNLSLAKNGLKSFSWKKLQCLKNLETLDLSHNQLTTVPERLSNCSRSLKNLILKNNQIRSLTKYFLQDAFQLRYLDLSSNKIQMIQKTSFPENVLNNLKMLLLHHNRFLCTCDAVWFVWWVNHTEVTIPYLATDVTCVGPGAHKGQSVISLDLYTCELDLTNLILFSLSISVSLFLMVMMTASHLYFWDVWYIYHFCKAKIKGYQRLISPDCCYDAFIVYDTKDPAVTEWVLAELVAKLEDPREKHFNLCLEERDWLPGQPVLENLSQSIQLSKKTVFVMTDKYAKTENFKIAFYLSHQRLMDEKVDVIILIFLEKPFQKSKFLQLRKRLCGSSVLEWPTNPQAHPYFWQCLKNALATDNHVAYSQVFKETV
Summary of the method: (§1)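 HEK293-NFkB-luciferase cells stably expressing HA-tagged human TLR7 or TLR8 were pre-treated 60 min at 37°C, 5% CO2 with increasing concentrations of test compound or 0.25% v/v DMSO. They were then stimulated 6 h with R848: 0.3 μM for TLR7, 4 μM for TLR8. Luciferase activity […] was read by Bright-Glo luminescence.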

[2] = target: T2, TLR8 (Homo sapiens, UniProt Q9NR97); test: HEK293-NFkB-luciferase reporter cells transfected with TLR8, R848 stimulation
T2 sequence (Q9NR97 27-1041): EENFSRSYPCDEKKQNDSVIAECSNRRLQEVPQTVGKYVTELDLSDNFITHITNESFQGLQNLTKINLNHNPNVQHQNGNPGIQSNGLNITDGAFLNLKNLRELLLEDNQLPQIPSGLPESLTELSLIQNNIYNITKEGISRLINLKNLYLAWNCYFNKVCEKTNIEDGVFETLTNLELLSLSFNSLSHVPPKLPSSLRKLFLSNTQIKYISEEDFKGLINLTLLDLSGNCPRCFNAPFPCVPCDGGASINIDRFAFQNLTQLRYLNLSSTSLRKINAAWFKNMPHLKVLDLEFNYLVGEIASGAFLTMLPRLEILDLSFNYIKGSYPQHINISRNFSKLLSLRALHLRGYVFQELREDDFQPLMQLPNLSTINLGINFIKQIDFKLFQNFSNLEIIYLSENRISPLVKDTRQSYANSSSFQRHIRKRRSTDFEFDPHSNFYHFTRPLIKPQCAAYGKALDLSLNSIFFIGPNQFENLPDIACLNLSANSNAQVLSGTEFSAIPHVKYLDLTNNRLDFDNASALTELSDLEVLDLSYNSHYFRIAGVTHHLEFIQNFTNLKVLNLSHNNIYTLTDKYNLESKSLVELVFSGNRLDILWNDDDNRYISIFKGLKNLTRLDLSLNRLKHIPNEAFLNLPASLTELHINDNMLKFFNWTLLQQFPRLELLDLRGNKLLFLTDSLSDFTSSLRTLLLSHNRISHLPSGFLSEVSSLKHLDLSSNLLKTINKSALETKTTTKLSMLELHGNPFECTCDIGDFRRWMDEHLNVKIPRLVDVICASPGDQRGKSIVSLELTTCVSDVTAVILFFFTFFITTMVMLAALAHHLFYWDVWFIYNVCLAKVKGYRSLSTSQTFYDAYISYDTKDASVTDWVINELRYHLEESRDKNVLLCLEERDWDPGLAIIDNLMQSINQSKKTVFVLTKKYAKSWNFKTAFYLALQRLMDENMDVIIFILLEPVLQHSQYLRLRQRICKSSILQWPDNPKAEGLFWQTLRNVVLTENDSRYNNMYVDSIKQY
Summary of the method: as §1

[3] = tested on: human PBMCs, monocytes, neutrophils, human blood; test: Cell viability in profiling assays; conditions: human primary cells; concentrations of up to 10 μM
Summary of the method: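 Toxicity counter-screens were run within each primary-cell assay across the test-compound dose range. PBMCs, isolated monocytes and neutrophils were read by CellTiter-Glo. Diluted whole blood was read by ATPlite luminescence.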

[4] = target: T2, TLR8; test: Human whole blood assay, ssRNA-TNF
Summary of the method: (§2)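 Fresh human blood or 129/Sv mouse blood was taken into citrate and diluted 1:1 with RPMI1640. It was pre-incubated 30 min at 37°C, 5% CO2 with increasing concentrations of test compound or 0.25% v/v DMSO (final). Blood was then stimulated with TLR agonists at doses from earlier work, or with R848 (3 μM), and cytokines were quantified. Viability was checked by ATPlite luminescence.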

[5] = target: TLR9 (Mus musculus, UniProt Q9EQU3); test: Murine whole blood assay, ODN-IFN-α
Sequence of TLR9 (Q9EQU3 26-1032): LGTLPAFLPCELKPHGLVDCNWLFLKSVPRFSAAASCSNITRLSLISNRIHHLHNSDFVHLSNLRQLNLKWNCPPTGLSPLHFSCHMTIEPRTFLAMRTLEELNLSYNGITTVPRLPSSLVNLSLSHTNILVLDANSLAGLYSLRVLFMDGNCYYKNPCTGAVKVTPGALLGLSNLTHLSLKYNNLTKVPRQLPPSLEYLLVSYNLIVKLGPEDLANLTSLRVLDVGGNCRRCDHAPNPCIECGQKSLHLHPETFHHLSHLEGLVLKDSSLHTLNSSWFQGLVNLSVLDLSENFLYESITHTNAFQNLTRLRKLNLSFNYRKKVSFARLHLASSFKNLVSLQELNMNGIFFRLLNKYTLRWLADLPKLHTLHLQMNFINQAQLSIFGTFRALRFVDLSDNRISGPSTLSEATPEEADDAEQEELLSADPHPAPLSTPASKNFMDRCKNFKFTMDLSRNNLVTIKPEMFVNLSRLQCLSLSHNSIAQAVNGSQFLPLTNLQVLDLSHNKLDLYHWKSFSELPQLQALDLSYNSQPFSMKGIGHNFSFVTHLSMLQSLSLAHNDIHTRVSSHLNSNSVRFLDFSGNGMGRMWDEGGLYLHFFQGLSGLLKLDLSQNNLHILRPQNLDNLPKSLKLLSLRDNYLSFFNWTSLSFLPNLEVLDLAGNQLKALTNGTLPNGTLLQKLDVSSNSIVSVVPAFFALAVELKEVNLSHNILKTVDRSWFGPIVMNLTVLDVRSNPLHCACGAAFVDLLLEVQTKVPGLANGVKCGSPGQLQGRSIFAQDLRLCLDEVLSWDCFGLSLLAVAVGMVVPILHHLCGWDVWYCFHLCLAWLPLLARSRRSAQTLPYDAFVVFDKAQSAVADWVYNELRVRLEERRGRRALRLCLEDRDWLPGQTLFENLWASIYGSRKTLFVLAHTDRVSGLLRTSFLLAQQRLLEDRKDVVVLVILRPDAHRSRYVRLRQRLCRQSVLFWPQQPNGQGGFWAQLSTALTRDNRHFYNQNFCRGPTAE
Summary of the method: as §2

SMILES: Cc1cc(N2CCc3c(c(C)nn3CC34CCC(NC(=O)[C@@H]5COCCN5)(CC3)CC4)C2)c2cnn(C)c2n1 [MHV370, (S)-N-(4-((5-(1,6-dimethyl-1H-pyrazolo[3,4-b]pyridin-4-yl)-3-methyl-4,5,6,7-tetrahydro-1H-pyrazolo[4,3-c]pyridin-1-yl)methyl)bicyclo[2.2.2]octan-1-yl)morpholine-3-carboxamide]
- IC50 [1]: 1 nM and 1.1 nM
- IC50 [2]: 4.5 ± 1.1 nM
- cell toxicity [3]: did not lead to cell toxicity
- IC50 [4]: 31 ± 4.4 nM
- IC50 [5]: > 10000 nM
- functional inhibition of TLR9 ([5]; mouse blood, up to 10 μM): did not show functional inhibition
